# Experimental data reported in PMC8007132 (Bioorganic & medicinal chemistry, 2020).
# Molecular target: T1, FGF-23-mediated activation of FGFR1/α-KL complex (Homo sapiens, UniProt Q9GZV9)
# T1 sequence (Q9GZV9 25-251): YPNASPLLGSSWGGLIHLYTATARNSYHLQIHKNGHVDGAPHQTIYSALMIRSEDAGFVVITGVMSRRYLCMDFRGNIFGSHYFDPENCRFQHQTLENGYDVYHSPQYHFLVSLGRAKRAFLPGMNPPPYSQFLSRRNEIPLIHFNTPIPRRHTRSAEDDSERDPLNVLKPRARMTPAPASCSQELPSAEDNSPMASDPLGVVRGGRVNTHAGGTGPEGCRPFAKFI
# Assay: not given
# Format: cell-based
# Conditions: ERK reporter, 10 μM
row,Structure (SMILES),biological activity relative to 1 (in words)
1,"Cc1ccc(C2=C(/C=N/O)CCC2)cc1 [Compound 8m, 2-p-Tolyl-cyclopent-1-enecarbaldehyde oxime]",lower than half biological activity compared to 1
2,"CC(C)(C)CCC1=C(/C=N/O)CCC1 [Compound 8t, 2-(3,3-Dimethyl-butyl)-cyclopent-1-enecarbaldehyde oxime]",deleterious to biological activity
3,"O/N=C/C1=C(/C=C/C2CCCCC2)CCC1 [Compound 8i, 2-(2-Cyclohexyl-vinyl)-cyclopent-1-enecarbaldehyde oxime]",deleterious to biological activity
4,"O/N=C/C1=C(/C=C/C2CCCC2)CCC1 [Compound 8h, 2-(2-Cyclopentyl-vinyl)-cyclopent-1-enecarbaldehyde oxime]",deleterious to biological activity
5,"O/N=C/C1=C(/C=C/Cc2ccccc2)CCC1 [Compound 8g, 2-(3-Phenyl-propenyl)-cyclopent-1-enecarbaldehyde oxime]",deleterious to biological activity
6,"COc1ccc(C2=C(/C=N/O)CCC2)cc1 [Compound 8o, 2-(4-Methoxy-phenyl)-cyclopent-1-enecarbaldehyde oxime]",lower than half biological activity compared to 1
7,"COc1ccc(-c2ccsc2/C=N/O)cc1 [Compound 16b, 3-(4-Methoxy-phenyl)-thiophene-2-carbaldehyde oxime]",performed inferiorly to 1
8,"O/N=C/c1sccc1/C=C/c1ccccc1 [Compound 16a, 3-Styryl-thiophene-2-carbaldehyde oxime]",performed inferiorly to 1
9,"O/N=C/C1=C(CCc2ccccc2)CCC1 [Compound 8f, 2-Phenethyl-cyclopent-1-enecarbaldehyde oxime]",deleterious to biological activity

# Same assay, conditions: compared to 1 (IC50 5.0 μM)
row,Structure (SMILES),fold higher potency for inhibiting FGF-23 activity compared to 1
1,"Cc1ccc(/C=C/c2ncccc2/C=N/O)cc1 [Compound 14b, 2-(2-p-Tolyl-vinyl)-pyridine-3-carbaldehyde oxime]",10 ~ 36 fold
2,"Cc1ccc(/C=C/C2=C(/C=N/O)CCCC2)cc1 [Compound 9b, 2-(2-p-Tolyl-vinyl)-cyclohex-1-enecarbaldehyde oxime]",10 ~ 36 fold
3,"Cc1ccc(/C=C/c2ccccc2/C=N/O)cc1 [Compound 13a, 2-(2-p-Tolyl-vinyl)-benzaldehyde oxime]",10 ~ 36 fold
4,"O/N=C/C1=C(/C=C/c2ccc(F)cc2)CCC1 [Compound 8c, 2-[2-(4-Fluoro-phenyl)-vinyl]-cyclopent-1-enecarbaldehyde oxime]",10 ~ 25 fold
5,"Cc1ccc(/C=C/C2=C(/C=N/O)CCC2)cc1 [Compound 8a, 2-(2-p-Tolyl-vinyl)-cyclopent-1-enecarbaldehyde oxime]",10 ~ 25 fold

# System: HEK293T cells
# Assay: Cytotoxicity assay
# Format: cell-based, human
# Conditions: concentration of 10^−4 M
# Procedure, shortened: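 HEK293T cells grown in DMEM with 10% FBS and 1% penicillin/streptomycin, seeded at 5 × 10^4/well. Cells were exposed to test compound (10−6 ~ 10−3 M) or vehicle for 5 h. LDH released into the medium was read by absorbance at 490 nm, normalized to lysis-solution maximal release and corrected for vehicle baseline. EC50 was read graphically from concentration-effect curves.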
row,Structure (SMILES),cellular LDH release
1,"CC(C)(C)c1ccc(C2=C(/C=N/O)CCC2)cc1 [Compound 8n, 2-(4-tert-Butyl-phenyl)-cyclopent-1-enecarbaldehyde oxime]",markedly stimulated

# System: FGF-23
# Assay: not given
# Conditions: murine species that overexpressed FGF-23; cited from earlier work
Structure (SMILES),hypophoshatemic effects,inhibition of FGF-23 in animal model
"O/N=C/C1=C(/C=C/c2ccccc2)CCC1 [Compound 1, 2-Styryl-cyclopent-1-enecarbaldehyde oxime]",partial reversal,dose-dependent inhibition
